Assay [1] concerns the target T1, Macrophage colony-stimulating factor 1 receptor (Mus musculus) (UniProt P09581).
T1 sequence (whole entry): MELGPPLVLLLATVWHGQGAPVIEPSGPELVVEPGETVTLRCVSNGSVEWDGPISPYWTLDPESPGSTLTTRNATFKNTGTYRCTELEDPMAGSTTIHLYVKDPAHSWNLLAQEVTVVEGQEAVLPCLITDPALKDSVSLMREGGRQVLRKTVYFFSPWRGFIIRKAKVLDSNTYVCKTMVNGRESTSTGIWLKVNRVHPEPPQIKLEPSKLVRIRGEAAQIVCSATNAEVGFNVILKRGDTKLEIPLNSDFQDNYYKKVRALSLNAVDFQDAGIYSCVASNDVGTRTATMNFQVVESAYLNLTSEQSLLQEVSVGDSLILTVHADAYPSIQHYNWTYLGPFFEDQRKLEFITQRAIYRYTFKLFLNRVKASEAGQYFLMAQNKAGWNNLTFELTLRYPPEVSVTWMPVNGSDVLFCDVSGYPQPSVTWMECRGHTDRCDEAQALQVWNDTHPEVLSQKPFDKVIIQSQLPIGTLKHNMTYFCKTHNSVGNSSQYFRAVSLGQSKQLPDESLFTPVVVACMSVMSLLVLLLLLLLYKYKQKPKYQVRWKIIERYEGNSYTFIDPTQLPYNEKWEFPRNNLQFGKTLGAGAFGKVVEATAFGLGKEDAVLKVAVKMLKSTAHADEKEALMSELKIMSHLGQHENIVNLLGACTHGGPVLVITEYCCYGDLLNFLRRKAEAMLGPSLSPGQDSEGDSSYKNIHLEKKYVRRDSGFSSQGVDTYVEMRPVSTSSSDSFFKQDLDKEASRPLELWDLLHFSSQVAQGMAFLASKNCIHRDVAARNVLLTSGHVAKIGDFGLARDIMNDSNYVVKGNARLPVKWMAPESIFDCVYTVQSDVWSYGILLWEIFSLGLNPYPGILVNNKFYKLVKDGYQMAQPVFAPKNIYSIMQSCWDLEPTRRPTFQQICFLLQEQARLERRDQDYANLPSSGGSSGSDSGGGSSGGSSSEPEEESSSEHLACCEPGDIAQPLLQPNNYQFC
Put plainly: In vivo inhibition of CSF1R in wildtype mouse assessed as microglial numbers by measuring number of Iba positive cells per FOV in somatosensory cortex at 75 ppm administered as rodent chow starting from 1.5 months and measured after 5 months by immunolabeling based confocal microscopic analysis (reference value: 218 to 349). The format is functional. The settings on record: route po, time 3.5 months.

For assay [2], the target named is Tyrosine-protein kinase Blk (Homo sapiens, UniProt P51451). The assay can be described thus: Inhibition of BLK (unknown origin).
Assay [3] is described as follows: Effect on Csf1r RPKM gene expression in wild type mouse cortex at 1200 ppm administered as rodent chow starting from 1.5 months and measured after 7 months by RNA-Seq analysis (reference value: 18.302 to 19.220 RPKM). The format is functional. The settings on record: route po, time 5.5 months, 4015 h.
The test system of assay [4] is Mus musculus. Put plainly: Antialzheimer activity in 5XFAD mouse assessed as number of Iba1 positive cells per FOV in […] cortex at 1200 ppm administered as rodent chow starting from 1.5 months to 4 months followed by compound removal and measured after 1 months by immunolabelling based confocal microscopic analysis (reference value: 210 to 529). The format is functional. To be noted: route po, time 2.5 months, 1825 h. A digest of the protocol:
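For the repopulation paradigm, 5xFAD mice ate 1200 ppm PLX5622 chow from 1.5 to 4 months of age. Inhibitor chow was then withdrawn, and brains were examined one month later. Sections were stained with Thio-S and immunolabeled for IBA1, then analysed by confocal microscopy in cortical regions.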

Assay [5] deals with MAP kinase-activated protein kinase 5 (Homo sapiens, UniProt Q8IW41). The assay can be described thus: Inhibition of MAPKAPK5 (unknown origin).
Assay [6] concerns the target Eukaryotic elongation factor 2 kinase (Homo sapiens, UniProt O00418). The assay can be described thus: Inhibition of EEF2K (unknown origin).
Assay [7] concerns the target Inhibitor of nuclear factor kappa-B kinase subunit epsilon (Homo sapiens, UniProt Q14164). Put plainly: Inhibition of IKBKE (unknown origin).
Assay [8] deals with Protein kinase C zeta type (Homo sapiens, UniProt Q05513). The assay can be described thus: Inhibition of PRKCZ (unknown origin).
Assay [9] deals with Serine/threonine-protein kinase PAK 2 (Homo sapiens, UniProt Q13177). Put plainly: Inhibition of PAK2 (unknown origin).
The target of assay [10] is Inhibitor of nuclear factor kappa-B kinase subunit alpha (Homo sapiens, UniProt O15111). The assay can be described thus: Inhibition of CHUK (unknown origin).
For assay [11], the target named is Megakaryocyte-associated tyrosine-protein kinase (Homo sapiens, UniProt P42679). The assay can be described thus: Inhibition of MATK (unknown origin).
Assay [12] relates to Mus musculus. The assay can be described thus: Antialzheimer activity in 5XFAD mouse assessed as number of GFAP positive cell per FOV in retro spinal cortex at 1200 ppm administered as rodent chow for 10 to 24 weeks by immunolabelling based confocal microscopic analysis (reference value: 217 to 477). The format is functional. The settings on record: route po, time 10-24 weeks.

The target in assay [13] is Mitogen-activated protein kinase kinase kinase kinase 4 (Homo sapiens, UniProt O95819). Put plainly: Inhibition of MAP4K4 (unknown origin).
Assay [14] deals with Serine/threonine-protein kinase PAK 5 (Homo sapiens, UniProt Q9P286). The assay can be described thus: Inhibition of PAK7 (unknown origin).
A short description of assay [15]: Effect on Cx3cr1 gene expression in wild type mouse thalamus at 1200 ppm administered as rodent chow starting from 1.5 months and measured after 7 months by RNA-Seq analysis (reference value: 10.263 to 12.137 RPKM). The format is functional. To be noted: route po, time 5.5 months, 4015 h.
In assay [16] the target is Receptor tyrosine-protein kinase erbB-2 (Homo sapiens, UniProt P04626). The assay can be described thus: Inhibition of ERBB2 (unknown origin).
In assay [17] the test system is Mus musculus. The assay can be described thus: Effect on APP processing pathway in 5XFAD mouse assessed as PS1 protein signal intensity in cortex at 1200 ppm administered as rodent starting from 1.5 months and measured after 7 months (reference value: 64.603 to 143.235 %). The format is functional. To be noted: route po, time 5.5 months, 4015 h.
For assay [18], the target named is Rhodopsin kinase GRK7 (Homo sapiens, UniProt Q8WTQ7). Put plainly: Inhibition of GRK7 (unknown origin).
The subject of assay [19] is Mus musculus. Put plainly: Antialzheimer activity in 5XFAD mouse assessed as iron reactivity by measuring hemosiderin intensity of prussian blue staining in thalamus at 1200 ppm administered as rodent chow starting from 1.5 months and measured after 4 months by confocal microscopic analysis (reference value: 0.1 to 4.094 a.u.). In kind it is functional. To be noted: route po, time 2.5 months, 1825 h. In outline:
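Wild-type or 5xFAD mice fed PLX5622 (1200 ppm) in AIN-76A chow from 1.5 months of age, examined in 4- and 7-month-old cohorts. Brain sections stained with a Prussian blue kit per kit instructions to detect iron deposits (microbleeds).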

The target of assay [20] is Phosphatidylinositol 4-kinase beta (Homo sapiens, UniProt Q9UBF8). The assay can be described thus: Inhibition of PI4KB (unknown origin).
Assay [21] can be described thus: Effect on ccl6 gene expression in 5XFAD mouse hippocampus at 1200 ppm administered as rodent chow starting from 1.5 months and measured after 7 months by RNA-Seq analysis (reference value: 5.688 to 8.240 RPKM). In kind it is functional. To be noted: route po, time 5.5 months, 4015 h.

Eukaryotic elongation factor 2 kinase, sequence (O00418 whole entry): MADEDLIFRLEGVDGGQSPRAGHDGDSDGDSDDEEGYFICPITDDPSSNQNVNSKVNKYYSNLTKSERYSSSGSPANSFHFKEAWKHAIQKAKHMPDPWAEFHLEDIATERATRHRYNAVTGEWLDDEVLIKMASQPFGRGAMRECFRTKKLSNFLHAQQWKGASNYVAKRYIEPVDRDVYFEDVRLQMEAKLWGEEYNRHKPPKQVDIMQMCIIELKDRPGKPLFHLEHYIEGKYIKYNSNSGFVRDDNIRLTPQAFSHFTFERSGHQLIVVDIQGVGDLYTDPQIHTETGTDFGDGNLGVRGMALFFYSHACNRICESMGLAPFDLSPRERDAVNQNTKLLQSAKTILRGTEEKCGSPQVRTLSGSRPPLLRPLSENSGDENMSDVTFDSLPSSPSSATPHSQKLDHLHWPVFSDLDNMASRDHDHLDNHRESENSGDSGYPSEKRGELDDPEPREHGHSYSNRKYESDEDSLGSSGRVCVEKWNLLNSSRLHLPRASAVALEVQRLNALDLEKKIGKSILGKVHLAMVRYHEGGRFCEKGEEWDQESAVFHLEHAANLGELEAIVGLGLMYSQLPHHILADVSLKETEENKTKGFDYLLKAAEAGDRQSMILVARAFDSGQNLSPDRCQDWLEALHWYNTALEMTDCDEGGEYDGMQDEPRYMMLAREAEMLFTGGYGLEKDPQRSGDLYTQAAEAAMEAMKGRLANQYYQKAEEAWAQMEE
MAP kinase-activated protein kinase 5, sequence (Q8IW41 whole entry): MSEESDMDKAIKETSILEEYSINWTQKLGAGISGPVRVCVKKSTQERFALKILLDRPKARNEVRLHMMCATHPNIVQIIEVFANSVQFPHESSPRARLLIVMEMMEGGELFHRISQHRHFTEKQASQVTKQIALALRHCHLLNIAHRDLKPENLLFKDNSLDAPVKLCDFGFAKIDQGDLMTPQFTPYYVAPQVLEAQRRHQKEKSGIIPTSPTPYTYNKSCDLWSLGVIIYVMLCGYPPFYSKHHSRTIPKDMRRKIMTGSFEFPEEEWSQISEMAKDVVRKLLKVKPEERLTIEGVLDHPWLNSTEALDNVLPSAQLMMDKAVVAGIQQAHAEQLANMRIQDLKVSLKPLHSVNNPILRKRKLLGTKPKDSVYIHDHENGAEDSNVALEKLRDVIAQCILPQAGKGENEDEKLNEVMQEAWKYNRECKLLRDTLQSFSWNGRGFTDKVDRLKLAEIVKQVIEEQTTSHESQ
Phosphatidylinositol 4-kinase beta, sequence (Q9UBF8 whole entry): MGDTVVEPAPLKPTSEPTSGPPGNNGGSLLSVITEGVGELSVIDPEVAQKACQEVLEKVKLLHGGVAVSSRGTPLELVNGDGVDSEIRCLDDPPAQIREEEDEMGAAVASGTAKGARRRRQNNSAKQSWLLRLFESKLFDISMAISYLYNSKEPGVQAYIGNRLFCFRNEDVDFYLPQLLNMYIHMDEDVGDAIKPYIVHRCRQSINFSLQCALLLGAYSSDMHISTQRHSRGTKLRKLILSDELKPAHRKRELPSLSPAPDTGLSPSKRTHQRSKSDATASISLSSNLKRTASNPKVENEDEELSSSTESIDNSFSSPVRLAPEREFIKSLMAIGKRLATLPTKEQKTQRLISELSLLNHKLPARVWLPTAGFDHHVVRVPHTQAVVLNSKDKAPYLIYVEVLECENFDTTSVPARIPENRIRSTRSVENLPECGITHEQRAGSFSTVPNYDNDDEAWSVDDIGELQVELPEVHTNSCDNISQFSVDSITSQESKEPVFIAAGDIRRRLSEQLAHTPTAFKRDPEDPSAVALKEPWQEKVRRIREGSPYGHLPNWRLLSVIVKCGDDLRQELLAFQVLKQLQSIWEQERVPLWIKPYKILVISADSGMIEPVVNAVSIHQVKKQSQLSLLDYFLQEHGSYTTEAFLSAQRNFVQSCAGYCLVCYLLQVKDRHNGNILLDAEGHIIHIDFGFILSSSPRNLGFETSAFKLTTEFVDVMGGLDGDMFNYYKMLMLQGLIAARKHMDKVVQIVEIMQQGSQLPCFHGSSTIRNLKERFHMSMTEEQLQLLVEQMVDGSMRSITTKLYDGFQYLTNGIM
Mitogen-activated protein kinase kinase kinase kinase 4, sequence (O95819 whole entry): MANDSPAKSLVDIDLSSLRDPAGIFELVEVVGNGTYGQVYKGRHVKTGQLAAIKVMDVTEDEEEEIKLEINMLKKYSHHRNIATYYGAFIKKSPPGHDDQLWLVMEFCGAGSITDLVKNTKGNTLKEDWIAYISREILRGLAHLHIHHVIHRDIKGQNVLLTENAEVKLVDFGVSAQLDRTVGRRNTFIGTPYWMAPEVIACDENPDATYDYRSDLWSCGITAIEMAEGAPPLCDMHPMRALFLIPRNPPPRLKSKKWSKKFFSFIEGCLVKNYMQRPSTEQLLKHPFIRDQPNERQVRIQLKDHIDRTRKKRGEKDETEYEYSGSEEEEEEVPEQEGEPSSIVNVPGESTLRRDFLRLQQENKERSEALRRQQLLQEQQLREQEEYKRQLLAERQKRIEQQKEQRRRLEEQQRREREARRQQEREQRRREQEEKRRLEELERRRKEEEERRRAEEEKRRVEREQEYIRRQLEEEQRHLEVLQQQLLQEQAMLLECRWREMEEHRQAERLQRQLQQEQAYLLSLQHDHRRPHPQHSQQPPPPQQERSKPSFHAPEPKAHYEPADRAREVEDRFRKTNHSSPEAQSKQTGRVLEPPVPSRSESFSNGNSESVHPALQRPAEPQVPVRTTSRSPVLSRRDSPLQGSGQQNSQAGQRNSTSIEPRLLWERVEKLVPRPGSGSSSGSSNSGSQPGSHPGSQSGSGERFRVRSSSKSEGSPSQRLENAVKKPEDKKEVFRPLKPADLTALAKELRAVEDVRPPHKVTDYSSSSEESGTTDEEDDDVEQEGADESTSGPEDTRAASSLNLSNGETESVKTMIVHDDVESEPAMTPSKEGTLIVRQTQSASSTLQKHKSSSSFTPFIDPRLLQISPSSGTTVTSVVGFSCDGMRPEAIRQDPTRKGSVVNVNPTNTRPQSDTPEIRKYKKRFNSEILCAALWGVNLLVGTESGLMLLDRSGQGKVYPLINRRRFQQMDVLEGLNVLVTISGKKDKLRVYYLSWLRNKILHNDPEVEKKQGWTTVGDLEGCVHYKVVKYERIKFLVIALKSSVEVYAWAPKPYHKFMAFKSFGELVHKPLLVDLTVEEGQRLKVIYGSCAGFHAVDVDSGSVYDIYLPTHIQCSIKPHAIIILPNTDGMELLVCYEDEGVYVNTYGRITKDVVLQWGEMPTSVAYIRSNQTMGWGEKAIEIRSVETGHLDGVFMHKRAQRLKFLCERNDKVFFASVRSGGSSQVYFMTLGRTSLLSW
Serine/threonine-protein kinase PAK 5, sequence (Q9P286 whole entry): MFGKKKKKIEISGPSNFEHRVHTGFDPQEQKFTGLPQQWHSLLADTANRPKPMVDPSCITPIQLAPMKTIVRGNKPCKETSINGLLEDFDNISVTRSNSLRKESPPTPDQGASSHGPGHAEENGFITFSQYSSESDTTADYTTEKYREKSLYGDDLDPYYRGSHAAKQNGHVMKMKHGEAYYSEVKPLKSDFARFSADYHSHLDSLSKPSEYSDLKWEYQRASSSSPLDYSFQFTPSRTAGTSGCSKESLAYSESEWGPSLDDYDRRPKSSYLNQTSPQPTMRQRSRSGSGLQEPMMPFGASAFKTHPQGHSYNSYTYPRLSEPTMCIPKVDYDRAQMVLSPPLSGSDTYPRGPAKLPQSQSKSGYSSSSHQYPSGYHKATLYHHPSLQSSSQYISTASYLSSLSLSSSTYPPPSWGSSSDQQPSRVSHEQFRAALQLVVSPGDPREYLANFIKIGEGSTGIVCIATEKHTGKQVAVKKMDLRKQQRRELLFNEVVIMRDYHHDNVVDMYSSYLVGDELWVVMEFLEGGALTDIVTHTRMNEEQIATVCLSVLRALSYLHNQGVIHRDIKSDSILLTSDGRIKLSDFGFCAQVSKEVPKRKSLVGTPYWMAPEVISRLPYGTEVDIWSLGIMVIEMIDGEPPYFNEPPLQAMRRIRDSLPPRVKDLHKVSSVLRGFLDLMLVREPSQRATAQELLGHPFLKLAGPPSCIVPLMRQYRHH
Rhodopsin kinase GRK7, sequence (Q8WTQ7 whole entry): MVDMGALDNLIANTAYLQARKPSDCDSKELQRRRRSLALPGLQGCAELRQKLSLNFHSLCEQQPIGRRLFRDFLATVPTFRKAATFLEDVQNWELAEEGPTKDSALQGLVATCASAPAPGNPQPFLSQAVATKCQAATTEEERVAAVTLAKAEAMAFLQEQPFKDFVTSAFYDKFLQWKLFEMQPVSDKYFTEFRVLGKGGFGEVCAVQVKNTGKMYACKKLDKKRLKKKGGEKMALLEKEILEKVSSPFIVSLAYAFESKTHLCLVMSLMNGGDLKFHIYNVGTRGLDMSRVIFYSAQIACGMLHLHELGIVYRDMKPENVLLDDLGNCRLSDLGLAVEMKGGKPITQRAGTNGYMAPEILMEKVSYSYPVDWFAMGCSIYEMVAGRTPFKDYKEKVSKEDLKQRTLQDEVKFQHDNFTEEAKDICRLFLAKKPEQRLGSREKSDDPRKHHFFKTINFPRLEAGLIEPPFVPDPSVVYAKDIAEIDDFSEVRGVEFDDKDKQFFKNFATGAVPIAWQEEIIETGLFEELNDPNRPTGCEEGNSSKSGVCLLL
Megakaryocyte-associated tyrosine-protein kinase, sequence (P42679 whole entry): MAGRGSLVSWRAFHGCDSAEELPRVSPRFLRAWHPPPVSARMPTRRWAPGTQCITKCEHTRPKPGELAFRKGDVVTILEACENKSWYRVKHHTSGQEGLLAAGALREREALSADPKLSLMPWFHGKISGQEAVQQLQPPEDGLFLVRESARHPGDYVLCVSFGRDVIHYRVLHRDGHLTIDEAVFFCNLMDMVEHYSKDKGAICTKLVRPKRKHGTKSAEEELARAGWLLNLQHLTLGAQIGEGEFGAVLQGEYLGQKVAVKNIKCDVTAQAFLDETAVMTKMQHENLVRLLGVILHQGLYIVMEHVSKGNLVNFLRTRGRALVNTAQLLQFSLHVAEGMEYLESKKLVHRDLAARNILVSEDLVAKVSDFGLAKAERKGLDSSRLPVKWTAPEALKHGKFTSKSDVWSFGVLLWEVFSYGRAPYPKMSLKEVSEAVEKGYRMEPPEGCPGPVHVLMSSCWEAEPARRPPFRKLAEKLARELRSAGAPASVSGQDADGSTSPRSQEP

Take `FC(F)(F)c1ccc(CNc2ccc(Cc3c[nH]c4ncc(Cl)cc34)cn2)cn1` [PEXIDARTINIB]: the Activity in [1] is 205.
As a reminder, the IC50 is the concentration needed to halve the response being measured. Read a low IC50 as higher potency. For `COc1ncc(F)cc1CNc1ccc(Cc2c[nH]c3ncc(C)cc23)c(F)n1` [PLX-5622], the IC50 in assay [2], in assay [5], in assay [6], in assay [7], in [8] and in assay [9] was above 1000 nM throughout. Also, the IC50 in [10], in assay [11], in [13], in assay [14], in [16] and in assay [18] was above 1000 nM in each case. The IC50 in [20] was above 1000 nM. For the same compound, the Activity stood at 0.073 RPKM in assay [3]; 66 in assay [4]; 92 in [12]; 0.026 RPKM in assay [15]; 56.036% in [17]; 0.488 RPKM in assay [21]. For the same compound, the Flu intensity in assay [19] came out at 0.249 a.u.

Source of the values: ChEMBL document CHEMBL5649170, “Sustained microglial depletion with CSF1R inhibitor impairs parenchymal plaque development in an Alzheimer's disease model” (Nat Commun, 2019).
